# Assay results: ChEMBL document CHEMBL4706579, “Novel quinazolinone inhibitors of the Pseudomonas aeruginosa quorum sensing transcriptional regulator PqsR” (Eur J Med Chem, 2020)
# The source made the active and inactive calls. No cut-off for these calls is given here.
# How the values were obtained:
# [1] = test system: Pseudomonas aeruginosa; experiment: Bactericidal activity against Pseudomonas aeruginosa PAO1 L assessed as inhibition of bacterial growth; assay type: functional, organism-based
# [2] = target: T1, Transcriptional regulator MvfR (Pseudomonas aeruginosa PA14, UniProt A0A072ZLE6); experiment: Inhibition of PqsR in Pseudomonas aeruginosa PA14 harboring mCTX:PpqsA-lux fusion protein measured every 30 mins for 24 hrs by luminescence reporter gene assay
# T1 sequence (A0A072ZLE6 whole entry): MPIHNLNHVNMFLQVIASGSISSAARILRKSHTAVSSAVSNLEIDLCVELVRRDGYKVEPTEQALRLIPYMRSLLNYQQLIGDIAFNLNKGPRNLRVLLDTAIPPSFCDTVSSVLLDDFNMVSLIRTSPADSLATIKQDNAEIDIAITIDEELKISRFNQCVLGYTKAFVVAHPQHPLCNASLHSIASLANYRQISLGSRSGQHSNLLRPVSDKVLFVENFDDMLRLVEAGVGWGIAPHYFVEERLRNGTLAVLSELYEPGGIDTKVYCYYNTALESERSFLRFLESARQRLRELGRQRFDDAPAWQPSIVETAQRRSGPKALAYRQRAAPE
# Summary of the method: (§1)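 Chromosomal mCTX:PpqsA-lux reporter strain grown overnight to OD600 2.0–3.0, diluted in LB to OD600 0.02 and mixed 1:1 with compound in LB. Ten […] serial concentrations, final 31.6 μM to 1 nM, in triplicate. Run at 37 °C for 24 h with OD600 and luminescence read every 30 min. IC50 from log concentration vs RLU/OD600 at the luminescence peak (8–9 h).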
# [3] = target: T1, Transcriptional regulator MvfR; experiment: Inhibition of PqsR in Pseudomonas aeruginosa PAO1 L harboring mCTX:PpqsA-lux fusion protein measured every 30 mins for 24 hrs by luminescence reporter gene assay; summary of the method: as §1
# [4] = target: T2, Transcriptional regulator MvfR (Pseudomonas aeruginosa PA14) (UniProt A0A072ZLE6); experiment: Inhibition of PqsR in Pseudomonas aeruginosa PA14 harboring mCTX:PpqsA-lux fusion assessed as remaining activity at 10 uM incubated for 24 hrs by spot test relative to control
# T2 sequence (whole entry): T1 sequence (A0A072ZLE6 whole entry)
# Summary of the method: (§2)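 Chromosomal mCTX:PpqsA-lux reporter strain in LB, overnight culture (OD600 2.0–3.0) diluted to OD600 0.02 and mixed 1:1 with compound, final 10 μM, at least triplicate wells. Run at 37 °C for 24 h, with OD600 and luminescence read every 30 min. Luminescence/OD600 taken at the luminescence peak (8–9 h) and normalised to the 0.1% DMSO control (100%).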
# [5] = target: T2, Transcriptional regulator MvfR (Pseudomonas aeruginosa PA14); experiment: Inhibition of PqsR in Pseudomonas aeruginosa PAO1 L harboring mCTX:PpqsA-lux fusion protein assessed as remaining enzyme activity at 10 uM and measured every 30 mins for 24 hrs by spot test relative to control; summary of the method: as §2
# [6] = target: T2, Transcriptional regulator MvfR (Pseudomonas aeruginosa PA14); experiment: Inhibition of Pseudomonas aeruginosa PAO1-L PqsR assessed as reduction in pyocyanin production by measuring pyocyanin level at 3 times IC50 incubated for 16 hrs; set-up: scale not given: the % may be the effect or the level left
# [7] = test system: Pseudomonas aeruginosa PA14 PqsR; experiment: Therapeutic index, ratio of cytotoxicity against human A549 cells to IC50 for inhibition of Pseudomonas aeruginosa PA14 PqsR; assay type: toxicity, cell-based; settings: read-out: TI
# [8] = Solubility of the compound in test buffer at >100 uM; assay type: physicochemical
# [9] = test system: A549; experiment: Cytotoxicity against human A549 cells assessed as reduction in cell viability at 0.1 to 100 uM after 16 hrs by Alamar blue assay; assay type: cell-based; settings: a549, 16 h, dose 0.1-100 µM
# Summary of the method: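 A549 lung epithelial cells kept in DMEM with 10% FBS and 1% penicillin-streptomycin at 37 °C, 5% CO2. Trypsinised at 80% confluence, resuspended in DMEM-F12, seeded at 10,000 cells/well, left 16 h. Compound added (0.1–100 μM), 16 h further incubation. Alamar blue for 5 h, fluorescence ex 510/em 590 nm, normalised to untreated cells.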
# [10] = target: T2, Transcriptional regulator MvfR (Pseudomonas aeruginosa PA14); experiment: Inhibition of PqsR in Pseudomonas aeruginosa PAO1 L harboring mCTX:PpqsA-lux fusion at 10 uM and measured every 30 mins for 24 hrs by spot test; summary of the method: as §2
Structure (SMILES),Activity [1],IC50 [2] [µM],IC50 [3] [µM],Activity [4] [%],Activity [5] [%],further results
CC(C)CCc1nc(Cn2cnc3ccc(Cl)cc3c2=O)cs1,inactive,0.683,1.36,–,–,–
CCCCNc1nc(Cn2cnc3ccc(Cl)cc3c2=O)cs1,inactive,–,3.54,> 50,–,–
CCCCNc1ncc(Cn2cnc3ccc(Cl)cc3c2=O)s1,–,–,–,> 50,67,–
O=c1c2cc(Cl)ccc2ncn1Cc1csc(-c2ccco2)n1,inactive,1.31,1.33,–,–,–
O=c1c2cc(Cl)ccc2ncn1Cc1csc(-c2ccccc2)n1,inactive,0.123,0.244,–,–,–
COCCNc1nc(Cn2cnc3ccc(Cl)cc3c2=O)cs1,–,–,–,> 50,85,–
O=c1c2cc(Cl)ccc2ncn1Cc1csc(/C=C/c2ccco2)n1,inactive,2.92,2.05,–,–,–
N#CCc1nc(Cn2cnc3ccc(Cl)cc3c2=O)cs1,–,–,–,> 50,104,–
O=c1c2cc(Cl)ccc2ncn1Cc1cnc(Cl)s1,–,–,–,> 50,95,–
CCCCCc1nc(Cn2cnc3ccc(Cl)cc3c2=O)cs1,inactive,0.342,0.313,–,–,Activity [6]: 23%; selectivity ratio [7]: > 292; solubility [8]: Insoluble; Activity [9]: Non-Toxic
CCc1nc(Cn2cnc3ccc(Cl)cc3c2=O)cs1,–,–,–,> 50,79,–
CCC(C)Cc1nc(Cn2cnc3ccc(Cl)cc3c2=O)cs1 (configuration not stated),inactive,0.639,1.57,–,–,–
CC(C)(C)c1nc(Cn2cnc3cc(Cl)ccc3c2=O)cs1,inactive,–,2.94,> 50,–,–
CCCCCCc1nc(Cn2cnc3ccc(Cl)cc3c2=O)cs1,inactive,0.265,0.298,–,–,Activity [6]: 36%; selectivity ratio [7]: > 377; solubility [8]: Insoluble; Activity [9]: Non-Toxic
NC(N)=Nc1nc(Cn2cnc3ccc(Cl)cc3c2=O)cs1,–,–,–,> 50,108,–
CCCCCc1nc(Cn2cnc3cc(Cl)ccc3c2=O)cs1,–,–,–,> 50,106,–

Structure (SMILES),Activity [1],IC50 [2] [µM],IC50 [3] [µM],Activity [4] [%],Activity [5] [%],further results
CN(CCO)c1ncc(Cn2cnc3ccc(Cl)cc3c2=O)s1,–,–,–,> 50,101,–
COCCNc1ncc(Cn2cnc3ccc(Cl)cc3c2=O)s1,–,–,–,> 50,85,–
CC(C)(C)c1nc(Cn2cnc3ccc(Cl)cc3c2=O)cs1,inactive,0.65,0.397,–,–,–
O=c1c2cc(Cl)ccc2ncn1Cc1cnc(NC2CCCCC2)s1,–,–,–,> 50,83,–
CC(C)Cc1nc(Cn2cnc3ccc(Cl)cc3c2=O)cs1,inactive,1.33,1.22,–,–,–
Cc1nc(Cn2cnc3ccc(Cl)cc3c2=O)cs1,–,–,–,> 50,83,–
CC(C)c1ncc(Cn2cnc3ccc(Cl)cc3c2=O)s1,–,–,–,> 50,65,–
O=c1c2cc(Cl)ccc2ncn1Cc1csc(-c2ccc([N+](=O)[O-])cc2)n1,–,–,–,> 50,89,–
CCCCc1nc(Cn2cnc3ccc(Cl)cc3c2=O)cs1,inactive,1.72,1.56,–,–,–
CC1CCN(c2ncc(Cn3cnc4ccc(Cl)cc4c3=O)s2)CC1,–,–,–,> 50,72,–
CC(C)c1nc(Cn2cnc3ccc(Cl)cc3c2=O)cs1,inactive,1.58,1.05,–,–,–
CCCC(C)c1nc(Cn2cnc3ccc(Cl)cc3c2=O)cs1 (configuration not stated),inactive,0.646,1.11,–,–,–
O=c1c2cc(Cl)ccc2ncn1Cc1csc(C(F)(F)F)n1,–,–,–,> 50,52,–
CC(C)c1noc(Cn2cnc3ccc(Cl)cc3c2=O)n1,–,–,–,–,–,inhibition [10]: inactive
CC(C)c1nc(Cn2cnc3cc(F)ccc3c2=O)cs1,–,–,13.2,–,–,–
